This sample holds only a part of the variants without activity.

The labels stand for the following.
B1: tRNA (parent)
chain: GUUCCGUUGGCGUAAUGGUAACGCGUCUCCCUCCUAAGGAGAAGACUGCGGGUUCGAGUCCCGUACGGAACG

Variants of B1 are the subject of this data set. Put plainly: yeast fitness relative to wild type (ratio to wild type); higher = fitter; tRNA-Arg(CCU), competitive growth, 37 C, YPD. Summed up: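 Variants of the tRNA-Arg(CCU) gene were chemically synthesised with a 3% per-site mutation rate across 69 sites and placed at the native genomic locus in Saccharomyces cerevisiae. Six parallel replicates of the pooled strains were competed in YPD at 37°C for 24 hours, and gene amplicons from the start and end populations were read by 100-nucleotide paired-end sequencing. Darwinian fitness relative to wild type was derived from changes in genotype frequencies. Genotypes required ≥ 100 starting reads, and estimates < 0.5 were set to 0.5.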
On to C22G C31U, for which the yeast fitness was 1. With C22G C31A the figure was 0.78; with C22G C31G, 0.745.

Consider C22U C24A C29A A36C, for which the yeast fitness was at most 0.5. The result for C22G G25C A37G A65U reads 0.576; that for C22U C24G U35C G56C, at most 0.5. With C22G G23C G39A A45C C49U C61U G68A the figure was at most 0.5; with C22U C33U A42U A69C, 0.629; with C22G C55U A57U, at most 0.5. On to C22U C24G A36C A70C, for which the yeast fitness was at most 0.5.

As to C22U A45G G58C, the yeast fitness is 0.608.

In the case of C22G U26G C27G U53A, the yeast fitness is at most 0.5. Take C22U C49A: the yeast fitness was 0.682. Consider C22U C34G A36U U47C A65C, for which the yeast fitness is at most 0.5. The result for C22U C24A A43C C55U reads at most 0.5; that for C22U C31G C33A G38A U47A, at most 0.5. The result for C22U A36C C66A reads at most 0.5; that for C22U C31G G38A U47A C62U, at most 0.5; that for C22G U28C C31G, 0.6. With C22U A40U A57U A69U, the yeast fitness is at most 0.5. With C22U C29A C34A G41C A45C U47A C55A the figure was at most 0.5.

As to C22U C27U A42U A43U U47C, the yeast fitness was at most 0.5. For C22U C24A G25U A42G, the yeast fitness is at most 0.5. The result for C22U C27G A57C reads at most 0.5. The result for C22U C24U A36C A45G G56C reads at most 0.5; that for C22U A65G, 0.835. With C22U A65U the figure was 0.748; with C22U A65C, 0.708. As to C22G C34A, the yeast fitness is 0.757. With C22G C34G the figure was 0.612. With C22G G38U A42U the figure was at most 0.5.

As to C22U A70U, the yeast fitness was determined as 0.842. The result for C22U C30U U47C U54A reads at most 0.5. With C22G U26C C33U A37U A40C G63C the figure was at most 0.5; with C22G C34U A69U, 0.573; with C22G G58C C61U, 0.616. With C22U C34G G48C the figure was at most 0.5; with C22U A36G G51C, at most 0.5; with C22G G56A, 1.07.

Consider C22U A36C A45C, for which the yeast fitness was at most 0.5.

C22U C27G G41A C55U: the yeast fitness is at most 0.5. In the case of C22U C30U A42G C61A, the yeast fitness came out at 0.584.

As for C22G C61G C62U, the yeast fitness was at most 0.5. With C22G C33A C49G the figure was 0.592; with C22U C29U C33U A37C C55A, 0.615; with C22G U35A U47C C55U, at most 0.5.

With C22G C34G A40C A69U, the yeast fitness was 0.769. With C22U C24U C46U, the yeast fitness came to 0.654.

In the case of C22U A43C, the yeast fitness was found to be 0.712. C22U A36C A65U G67C: the yeast fitness was at most 0.5. With C22U A37U G52C C61G C66A the figure was at most 0.5. As for C22G G48C, the yeast fitness was 0.811.

With C22U A43U C55G C61U, the yeast fitness came to 0.659. For the variant C22G U32C A42C G48C C55G, the yeast fitness was at most 0.5. Consider C22U C29G C33U C61U A69C, for which the yeast fitness was at most 0.5. The result for C22U C30U A37U C46G U64A G67A reads at most 0.5; that for C22G G63A G68U, at most 0.5; that for C22U A36G, 0.948.

As to C22U C33G G58A C66U, the yeast fitness was 0.595.

On to C22U C46A C66U, for which the yeast fitness is at most 0.5. As to C22G C61U G68A, the yeast fitness is at most 0.5. Consider C22G G50A U59C, for which the yeast fitness was at most 0.5.

With C22U A37G G48C, the yeast fitness stood at 0.54. With C22U A40G G63C G67C A69U the figure was at most 0.5; with C22U A37U G50C C66U, 0.697; with C22G C30U C34U A43G, at most 0.5. With C22U C31A C60U the figure was at most 0.5; with C22U C31A C60G, at most 0.5.

In the case of C22G U47C A65U, the yeast fitness amounted to 0.64.

C22U A42G C61U: the yeast fitness amounted to 0.612.

As for C22G G44C, the yeast fitness was determined as 0.942. As to C22G G39A A70G, the yeast fitness was found to be 0.599. The result for C22G G63A reads 0.891; that for C22U C30U A37G G68A, at most 0.5; that for C22U A36U C49U G58C, 0.575. The result for C22G U59C reads 0.864; that for C22U C24A G56A A70U, at most 0.5. Turning to C22U A40G C61U U64G A69U, the yeast fitness was at most 0.5. The result for C22U C31U C60G A70G reads at most 0.5; that for C22G G52C G58C A65U, 0.592; that for C22G C31G A57U, at most 0.5. Regarding C22U C24G C30G G41C, the yeast fitness is at most 0.5. With C22G G44C C60U the figure was 0.762; with C22U C24U C60G, at most 0.5; with C22U C49U G58A, 0.621.

As for C22U C29G A40C A57C, the yeast fitness is at most 0.5. Take C22G G23C C27A U28C U32C: the yeast fitness is at most 0.5.

Take C22U A40C C62U: the yeast fitness was 0.648. For the variant C22U C34G G39A C49U, the yeast fitness is at most 0.5. The result for C22U C30U C33U A45C G56C G68C reads at most 0.5; that for C22G C46U G50A, 0.719; that for C22G G52A U64C, 0.537. The result for C22U C24U U35A A42C A57C reads 0.638; that for C22U A36C C49U A65G, 0.528. With C22G G44C U53A the figure was at most 0.5.

With C22U C29U A37U, the yeast fitness was at most 0.5. In the case of C22G C31A C49G G63C, the yeast fitness turned out to be 0.545. The result for C22G G23C G50C C55A C60A reads at most 0.5; that for C22U A37G A45U G52A, 0.588.

Take C22U A45U: the yeast fitness stood at 0.909.

As to C22U A45C, the yeast fitness was 0.75. The result for C22G G38C C55G reads at most 0.5. The result for C22G C31U G56A reads 1.16; that for C22U C30A C55G, at most 0.5; that for C22G G23C A43C G50C, at most 0.5. The result for C22U A36G C55A reads at most 0.5.

On to C22G U35C G50C, for which the yeast fitness is at most 0.5. The result for C22G G23C A42U reads 0.573; that for C22G G68U, 0.865. The result for C22G G68C reads 0.696; that for C22G G23A, 0.644; that for C22U C55G C62A, at most 0.5. The result for C22U A37U G50C reads 0.634; that for C22U C46G C55A, at most 0.5. Turning to C22G C31U A70U, the yeast fitness was 0.661. The result for C22U A40C C66U reads 0.523.

Take C22G C60G: the yeast fitness came out at 0.621. As to C22G U64A, the yeast fitness is 0.696.

With C22U C33U A69C, the yeast fitness was 0.522. The result for C22U A45G G56C reads 0.602. With C22U C27U A57G the figure was 0.53; with C22U C27G C66U A69U, at most 0.5; with C22G C31U C46U A69U, 0.526. Consider C22G U28A C31G C55A G68C, for which the yeast fitness amounted to 0.539. The result for C22U A42G A45C reads at most 0.5; that for C22G U47G, 0.597; that for C22G U47C, 0.89. The result for C22G U47A reads 0.754; that for C22U C33U A42U G52C A57C A65C, at most 0.5. Regarding C22G C31U U59G, the yeast fitness is 0.539. The result for C22G U35A G58A G67U reads at most 0.5. As to C22G U26G C66U, the yeast fitness is at most 0.5. The result for C22U C31G C60G reads at most 0.5; that for C22U C27U C33A, at most 0.5; that for C22G C34U C46A, at most 0.5. On to C22G C33U A42U A43G C61A, for which the yeast fitness is at most 0.5. The result for C22U C33G C34A A43C A65U reads at most 0.5; that for C22G C34U C49U C55G C62U, at most 0.5. Turning to C22U A42G A45C C55G, the yeast fitness is at most 0.5. With C22G C49U G56A the figure was 0.797; with C22U C27G U28G U32G, at most 0.5. The result for C22U C55A A65G C66U reads 0.585; that for C22U A37C G44A G63C, at most 0.5. With C22U A40U the figure was 0.642; with C22U A40C, 0.7; with C22U C31G G50A, 0.606.

Consider C22G G67C, for which the yeast fitness was determined as 0.97. The result for C22U C27G A40G A42G reads at most 0.5. With C22U C34U A36U U53C the figure was at most 0.5. Turning to C22U C33G G41C G56C G58A G63C A65U, the yeast fitness was at most 0.5. The result for C22U C24G A65U reads at most 0.5; that for C22U A42G C55G, 0.567.

Regarding C22U A43G A45C C46G G63A, the yeast fitness was found to be 0.635.

For the variant C22U A45C G50A, the yeast fitness was 0.698. For the variant C22G C31A A43G, the yeast fitness was at most 0.5. The result for C22G C31A A43G A70U reads at most 0.5. With C22U C30G G52A the figure was 0.514. C22G U35A U47C C55U A69C: the yeast fitness is 0.542. The result for C22U C33G G41C reads at most 0.5. The result for C22U C46G C49A G56A C60A A70C reads 0.534. The result for C22G U32C G58A reads 0.654; that for C22G C31G C66U A69C, 0.528. As to C22U C29G, the yeast fitness was 0.657. The result for C22G C60A C62U reads 0.589; that for C22U C30A U64A, 0.574; that for C22U C27U G56A, 0.51.

For C22G G51A A57U, the yeast fitness was at most 0.5.

Values taken from the RNAGym collection of RNA variant scans (doi:10.1126/science.aae0568).
